Screening data (PubChem)
Hits are enriched below; roughly 2.3% of the tested compounds scored in any of these assays.
OXTR potentiate: human OXTR potentiators, primary screen, fluorescence, CHO-OTR cells, Fluo-8 calcium; Fluo-8 calcium fluorescence, potentiator mode; 0% = oxytocin EC15, 100% = EC100; activation, % at 3 µM; actives 0.061% (n = 320,000); Oxytocin receptor (Homo sapiens), P30559;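 active = activation above that plate's cutoff, the mean activation of tested compounds plus 3 SD, cut at about 6.6% in these data, passing the limit was not always enough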;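 note: 100% uses oxytocin at 75 nM as the full agonist control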
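assay system = CHO-OTR cells, human receptor | schedule = compound 6 min at room temperature before oxytocin, 100 s read | detection = Fluo-8 intracellular calcium fluorescence, ex 470-495, em 515-575 nm | evaluation = normalized max/min fluorescence ratio, % activation | control set = EC15 oxytocin alone as 0%, 75 nM oxytocin (EC100) as 100%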
TAAR1 agonist: human TAAR1 agonists, primary screen, Fluo-8 calcium fluorescence, CHO RD-HGA16 cells | activation, % at 3 µM | vehicle wells 0%, saturating PEA agonist 100% | Trace amine-associated receptor 1 (Homo sapiens), Q96RJ0 | actives 0.99% (n = 360,000);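 active = activation above the mean activation of all test compounds in the run plus 3 SD, cut at about 38% in these data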
Target sequence (Q96RJ0 whole entry, looked up): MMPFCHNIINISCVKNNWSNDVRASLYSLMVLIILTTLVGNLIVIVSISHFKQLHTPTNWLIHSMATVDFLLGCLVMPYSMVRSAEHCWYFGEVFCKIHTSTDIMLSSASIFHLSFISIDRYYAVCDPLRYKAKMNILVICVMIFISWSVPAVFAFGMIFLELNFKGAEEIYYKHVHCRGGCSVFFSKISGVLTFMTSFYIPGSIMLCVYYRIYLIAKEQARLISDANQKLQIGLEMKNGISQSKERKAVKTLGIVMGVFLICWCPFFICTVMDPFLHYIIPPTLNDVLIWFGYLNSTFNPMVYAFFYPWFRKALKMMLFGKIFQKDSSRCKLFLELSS
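Test system: RD-HGA16 (CHO) cells co-expressing Gα16 and hTAAR1 / Benchmarks: DMSO vehicle as 0%, PEA at EC100 as 100% / Repeats: no replicates (n 1) / Measure: % activation from peak over basal fluorescence ratio, DMSO-to-PEA scaled / Timing: 17-24 h plating, Fluo-8 75 min 37 °C, 30 min RT / Technique: kinetic Fluo-8 calcium fluorescence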
OXTR ag: human OXTR agonists, primary screen, fluorescence, CHO-OTR cells, Fluo-8 calcium; AID 2435, 2010; activation, % at 3 µM; actives 0.32% (n = 320,000); Fluo-8 calcium fluorescence; normalized: DMSO 0%, oxytocin 100%;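 active = activation above the mean of all tested compounds plus 3 SD, cutoff set per screening run, cut at about 20% in these data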;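 note: peak over basal fluorescence ratio from a 100 s FLIPR kinetic read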
V1aR counter: agonists of human V1a receptor, primary screen, counter-screen for OXTR agonist project, fluorescence, CHO-V1R cells | Fluo-8 calcium fluorescence, agonist mode; 0% DMSO, 100% 3 nM vasopressin | activation, % at 3 µM | actives 0.25% (n = 320,000) | AID 2797, 2010;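 active = activation above the mean activation of all tested compounds plus 3 SD, per screening run, cut at about 20% in these data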;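 note: signal is peak over basal fluorescence ratio across a 100 second FLIPR read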
Target sequence (P37288 whole entry, looked up): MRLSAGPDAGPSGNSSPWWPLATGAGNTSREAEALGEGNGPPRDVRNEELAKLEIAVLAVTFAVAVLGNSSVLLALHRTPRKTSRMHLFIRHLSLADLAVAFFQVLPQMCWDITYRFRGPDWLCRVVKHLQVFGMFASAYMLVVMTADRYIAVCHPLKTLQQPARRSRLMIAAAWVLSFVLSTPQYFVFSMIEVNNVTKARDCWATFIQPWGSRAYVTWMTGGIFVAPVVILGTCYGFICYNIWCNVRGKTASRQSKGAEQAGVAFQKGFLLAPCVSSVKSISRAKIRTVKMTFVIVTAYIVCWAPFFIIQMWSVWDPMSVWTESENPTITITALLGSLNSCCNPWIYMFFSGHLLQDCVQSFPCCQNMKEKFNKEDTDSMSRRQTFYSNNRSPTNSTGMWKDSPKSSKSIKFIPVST
TAAR1 antagonist: human TAAR1 antagonists, primary screen, Fluo-8 calcium fluorescence, CHO RD-HGA16 cells. antagonist. Trace amine-associated receptor 1 (Homo sapiens), Q96RJ0. inhibition, % at 3 µM. actives 1.5% (n = 360,000);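 active = inhibition above a per-plate cutoff, the mean inhibition of test compounds on that plate plus 3 SD, cut at about 49% in these data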;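 note: 0% = DMSO plus EC80 beta-PEA response and 100% = DMSO alone without agonist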
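Assay system: RD-HGA16 CHO cells with stable hTAAR1 and Gα16 / Reagent: EC80 β-phenethylamine stimulus / Doses: 3 µM, single point / Timing: dye loading 75 min at 37 °C, then 30 min room temperature / Measured by: Fluo-8 intracellular calcium dye fluorescence, real-time kinetic reads / Controls: vehicle wells and EC80 agonist wells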
TAAR1 ag confirm: human TAAR1 agonists, retest of hits, confirmation, Fluo-8 calcium fluorescence, CHO RD-HGA16 cells; shares compounds with TAAR1 agonist; scaled: DMSO 0%, maximal phenethylamine 100%; activation, % at 3 µM; actives 82% (n = 2,400); AID 651783, 2012;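 active = activation above a cutoff set at the run's mean compound activation plus 3 SD, cut at about 39% in these data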
Ga16 nonsel ag: nonselective calcium mobilization agonists, CHO-Ga16 cells, counter-screen for hTAAR1 agonist project, cell-based, fluorescence, CHO-Ga16 parental line; actives 50% (n = 2,400); Fluo-8 calcium fluorescence; normalized to maximal ATP response, DMSO zero; shares compounds with TAAR1 agonist; activation, % at 3 µM;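 active = activation above the run cutoff, the mean activation over all tested wells plus 3 SD, cut at about 12% in these data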;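 note: 0% = DMSO wells and 100% = maximal ATP response on the peak over basal ratio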
TAAR1 desensitize: TAAR1 desensitization by agonist hits, confirmation, counter-screen for TAAR1 agonist project, cell-based, fluorescence, tachyphylaxis; inhibition, % at 3 µM; AID 651951, 2012; CHO RD-HGA16 hTAAR1, Fluo-8 calcium, beta-PEA response inhibition; shares compounds with TAAR1 agonist; actives 46% (n = 2,400);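 active = inhibition above the run cutoff, the mean inhibition of all test compounds plus 3 SD, cut at about 49% in these data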;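 note: beta-PEA stimulus applied at its EC80; loss of beta-PEA calcium signal after compound pretreatment read as receptor desensitization; 0% = DMSO with beta-PEA at EC80 and 100% = DMSO alone without agonist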
Ga16 nonsel ant: inhibition of ATP-evoked calcium response in CHO-Ga16 cells, counter-screen for TAAR1 agonist project, cell-based, fluorescence. shares compounds with TAAR1 agonist. actives 39% (n = 2,400). inhibition, % at 3 µM. CHO-Ga16 ATP-induced calcium, Fluo-8 fluorescence;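 active = inhibition above the plate's mean compound inhibition plus 3 SD, computed per plate, cut at about 22% in these data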;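 note: 0% = EC80 ATP with DMSO and 100% = DMSO wells without ATP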
The depositor's hits bear a star; . = not tested or not shown; ! = a repeat was not active.

SMILES	OXTR potentiate	TAAR1 agonist	OXTR ag	V1aR counter	TAAR1 antagonist	TAAR1 ag confirm	Ga16 nonsel ag	TAAR1 desensitize	Ga16 nonsel ant
COc1cccc(C(=O)N[C@H](C(=O)N2CCC[C@H]2C(=O)NCCc2ccccc2Cl)C(C)C)c1	.	71.2*	.	.	77.6*	85.1*	3.6	94.6*	7.6
CC(C)Cn1c(SCC(=O)N2CCc3ccccc3C2)nc(O)cc1=O	-7.0	.	1.1	0.6	.	.	3.9	.	1.8
CC(CCc1ccccc1)NC(=O)C(=O)NCCc1ccccc1 (centres undefined)	-5.3	49.1*	-1.5	-0.1	8.1	87.6*	21.0*	36.1	17.1
CCOC(=O)C1CCCN(C(=O)c2cc(-c3ccco3)nc3ccccc23)C1 (centres undefined)	-1.2	3.5	1.8	1.0	-0.4	.	.	.	.
CC1CCCN(C(=S)SCC(=O)c2cc(Br)cc(Br)c2O)C1 (centres undefined)	3.5	73.6*	2.0	1.6	-19.1	81.7*	8.4	70.0*	19.1
COc1cccc(-c2cc(C(=O)Nc3cnn(Cc4ccc(F)cc4)c3)no2)c1	1.0	46.0*	0.8	1.8	47.3	6.3	9.2	26.6	23.2*
O=C(NCCCn1ccnc1)c1ccc(-c2cccc(Cl)c2Cl)o1	-8.0	63.2*	6.9	3.6	12.4	49.8*	33.3*	16.8	6.6
CN1CCN(c2ncnc3c2ncn3[C@H]2CN(Cc3ccncc3)C[C@@H](CO)O2)CC1	.	0.7	.	.	-12.0	.	.	.	.
CCOc1ccc(S(=O)(=O)N2CCOCC2)cc1NC(=O)CSCC(=O)Nc1ccc(C)cc1	-9.0	1.7	0.2	-1.3	-20.7	.	.	.	.
Cc1cc(Oc2cccnc2)ccc1NC(=O)Cc1cn(C)c2ccccc12	.	1.9	.	.	0.5	.	.	.	.
CC(=NNC(=O)c1ccncc1)c1ccc2ccccc2c1O	.	167.2*	.	.	76.0*	72.2*	153.5*	54.0*	78.5*
Cc1ccc(NS(=O)(=O)c2cc(C(=O)N(C)C3CCN(C)CC3)ccc2Cl)cc1Cl	10.7	0.0	1.5	1.2	8.0	.	.	.	.
Cc1ccc([C@@H]2CC=C(C(=O)O)[C@H](c3ccc(Cl)cc3)N2S(=O)(=O)c2ccc(C)cc2)cc1	-10.8	4.3	-1.8	0.4	21.1	.	.	.	.
O=c1nc(N2CCCC2)nc(Nc2ccccc2)[nH]1	-8.8	.	0.6	0.9	.	.	3.2	.	4.7
COc1ccc(-c2nc(CSCC(=O)N3CCc4ccccc4C3)c(C)o2)cc1OC	-5.8	68.4*	-1.0	-0.2	29.1	93.6*	1.5	59.6*	1.4
Oc1ccc(C2CNCCc3c2cc(O)c(O)c3Cl)cc1 (centres undefined)	-1.1	61.8*!	0.7	0.7	13.1	81.1*	0.0	75.7*	10.2
C=CCN1[C@@H](C)[C@H](c2ccccc2)Oc2cccc(NCC(C)C)c2S1(=O)=O	.	1.5	.	.	-21.6	.	.	.	.
COc1ccccc1CCn1cnc(Cc2ccccc2)c1C(C)C	.	54.0*	.	.	48.1	71.8*	5.9	58.8*	21.8*
O=C(Nc1cccc(NC(=O)c2ccc(-c3ccc(Br)cc3)o2)c1)c1ccccc1	-8.8	15.2	-0.4	0.0	13.4	.	.	.	.
Cc1sc2ccc3sccc3c2[n+]1C	3.2	48.1*	0.9	0.5	12.9	13.9	7.7	11.2	10.3
CC1CCN(C(=O)c2ncn3c2C(=O)N[C@H](C)C3)CC1	.	-0.1	.	.	7.5	.	.	.	.
O=c1[nH]c(=O)n(Cc2ccco2)c2c1C(C(F)(F)F)(C(F)(F)F)N=C(CCC1CCCCC1)N2	-8.3	58.5*	11.2	8.1	25.9	37.8*	21.4*	56.4*	34.9*
CN(C)C=Nc1c(Br)cc(Br)c2nonc12	-17.4	86.9*	106.3*	84.2*	77.8*	48.3*	72.8*	56.4*	65.8*
C=CCCC1CN(CC=C)S(=O)(=O)c2c(F)cccc2O1 (centres undefined)	.	1.5	.	.	-10.4	.	.	.	.
COC(=O)C[C@@H]1C=C[C@H](NC(=O)Cc2ccccn2)[C@@H](CO)O1	.	1.2	.	.	2.6	.	.	.	.
SMILES	OXTR potentiate	TAAR1 agonist	OXTR ag	V1aR counter	TAAR1 antagonist	TAAR1 ag confirm	Ga16 nonsel ag	TAAR1 desensitize	Ga16 nonsel ant
Cc1ccc(S(=O)(=O)N(C)c2ccc(C(=O)NCCc3ccccc3)cc2)cc1	3.1	-0.3	-0.3	2.7	-2.7	.	.	.	.
Cc1cccc(C(=O)NN2S(=O)(=O)c3ccccc3S2(=O)=O)c1	-7.6	0.0	0.5	-0.1	-4.2	.	.	.	.
CC1(C(=O)Nc2cnc3ccccc3c2)CCN1Cc1ccccc1Cl (centres undefined)	.	0.6	.	.	45.7	.	.	.	.
COc1ccc(NC(=O)c2cc(-c3ccco3)nc3ccccc23)cc1	-9.8	6.0	0.9	-0.1	16.0	.	.	.	.
CN(C(=O)c1ccc(NC(=O)Cc2ccc([N+](=O)[O-])cc2)cc1)C1CC1	-9.2	77.3*	38.4*	29.8*	38.6	97.1*	41.5*	34.7	17.1
Cc1ccc(C)c2[nH]c(=O)c(C(c3nnnn3Cc3ccco3)N3CCc4ccccc4C3)cc12 (centres undefined)	-8.0	52.2*	0.8	0.6	44.5	58.5*	3.0	7.4	5.3
